Series [1] in a line: Induction of Keratinocyte Differentiation in cross-linked envelope assay at 10 uM expressed as difference of the amount of cross-linked protein as a measure of HaCaT keratinocyte differentiation. The format is functional, Homo sapiens. Summed up:
(§1)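 HaCaT cultures were 144 h post-confluent; medium replaced, compound added from DMSO stocks diluted in DMEM (final DMSO 0.2%), controls DMSO or medium alone, 48 h. Cells were detached with trypsin/EDTA, lysed in SDS/β-ME, dot-blotted, TCA-heated, Coomassie-stained and scanned. Value is cross-linked protein minus vehicle, per mg protein (Bradford), mean ± SEM of 3 experiments.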

Series [2] can be described thus: Cytotoxic activity of LDH(mu) release in HaCaT cells was measured after treatment with 2 uM of the compound. The class given is functional, Homo sapiens. The method, boiled down:
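HaCaT cells treated with 2 µM compound. Membrane damage read as lactate dehydrogenase activity (mU) released into the culture medium. N = 3, SD < 10%.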

The nature of series [3]: Induction of Keratinocyte Differentiation in cross-linked envelope assay at 5 uM expressed as difference of the amount of cross-linked protein as a measure of HaCaT keratinocyte differentiation. The class given is functional, Homo sapiens. Summed up:
as §1

Series [4] in a line: Concentration required to inhibit 50% growth of HaCaT cells. The format is functional, cell-based. To be noted: Homo sapiens. Summed up: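 HaCaT keratinocytes treated for 48 h. Proliferation read by counting dispersed cells under phase-contrast microscope. Growth inhibition tested for significance against control, N = 3, P < 0.01.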
Series [5] in a line: Induction of Keratinocyte Differentiation in cross-linked envelope assay at 1 uM expressed as difference of the amount of cross-linked protein as a measure of HaCaT keratinocyte differentiation. The class given is functional, Homo sapiens. Summed up: as §1
The nature of series [6]: Partition coefficient (logP). The class given is physicochemical. Conditions: octanol/water.
The nature of series [7]: Deoxyribose degradation activity was measured as hydroxyl radical formation.
The nature of series [8]: Inhibition of LTB4 biosynthesis in bovine polymorphonuclear leukocytes using nordihydroguaiaretic acid. The class given is functional, cell-based, Bos taurus.

pIC50: −log10 of the molar value.

Broadly, the pIC50 is the IC50 on a negative log10 scale, so that one unit is a factor of ten. A lower pIC50 goes with a high IC50. With `O=C1c2c(O)cccc2C(C(=O)Cc2ccc(O)cc2)c2cccc(O)c21`, the Activity in series [1] is listed as 6.2 ug (mg of protein)-1; in series [3], 5.1 ug (mg of protein)-1; in series [5] it was 2.5 ug (mg of protein)-1. Besides, the LDH in series [2] is on record as 173 MU. Besides, in series [4], the pIC50 was 5.77.

On to `O=C1c2c(O)cccc2C(C(=O)Cc2ccc([N+](=O)[O-])cc2)c2cccc(O)c21`, for which, in series [2], the LDH is recorded as 179 MU. This compound gave a pIC50 in series [4] of 5.33.

For orientation: logP means the decadic logarithm of the partition coefficient of the neutral form, usually between octanol and water. Low readings indicate lower lipophilicity, high ones higher lipophilicity. In the case of `COc1cccc(COc2ccc(CC(=O)C3c4cccc(O)c4C(=O)c4c(O)cccc43)cc2)c1`, the logP in series [6] was determined as 5.19. For the same compound, in series [2], the LDH is listed as 159 MU. Besides, the pIC50 in series [4] and in series [8] was 6.00 in each case. The same compound displayed an Activity in series [7] of less than 0.3.

Compound `COc1ccc(COc2ccc(CC(=O)C3c4cccc(O)c4C(=O)c4c(O)cccc43)cc2)cc1` displayed a logP in series [6] of 4.91. For the same compound, the pIC50 in series [4] is 5.49; in series [8] it was 5.82. Further, the Activity in series [7] is less than 0.3.

`N#Cc1ccc(CC(=O)C2c3cccc(O)c3C(=O)c3c(O)cccc32)cc1` gave a logP in series [6] of 3.58. Moreover, the pIC50 in series [4] was 5.49; in series [8] it was 5.05.

Consider `Nc1ccc(CC(=O)C2c3cccc(O)c3C(=O)c3c(O)cccc32)cc1`, for which the Activity is 6.6 ug (mg of protein)-1 in series [1], 6 ug (mg of protein)-1 in series [3], 1.43 in series [7] and 0 ug (mg of protein)-1 in series [5]. For the same compound, the logP in series [6] was 3.29. Besides, the results for the pIC50 in series [4] and in series [8] were 5.92 and 6.00, respectively.

Take `O=C1c2c(O)cccc2C(C(=O)Cc2ccc(C(F)(F)F)cc2)c2cccc(O)c21`: in series [6], the logP was found to be 4.4. The figures for the pIC50 in series [4] and in series [8] were 5.80 and 4.96, respectively.

On to `O=C1c2ccccc2Cc2ccccc21` [ANTHRONE], for which the results for the Activity in series [1], in series [3] and in series [5] were 0.8 ug (mg of protein)-1, 0.3 ug (mg of protein)-1 and 0.5 ug (mg of protein)-1, respectively.

As for `CC(C)(C)OC(=O)Nc1ccc(CC(=O)C2c3cccc(O)c3C(=O)c3c(O)cccc32)cc1`, in series [6], the logP was determined as 4.17. The results for the pIC50 in series [4] and in series [8] were 5.74 and 5.70, respectively. Besides, in series [7], the Activity is 0.97.

Turning to `O=C1c2cccc(O)c2C(=O)c2c(O)cccc21` [DANTHRON], the results for the Activity in series [1], in series [3] and in series [5] were 0 ug (mg of protein)-1, -0.1 ug (mg of protein)-1 and 0.6 ug (mg of protein)-1, respectively.

`O=C1c2c(O)cccc2C(C(=O)Cc2ccc3c(c2)OCO3)c2cccc(O)c21` registered a logP in series [6] of 4.06. The pIC50 in series [4] was 5.48; in series [8] it was 6.00. Besides, the Activity in series [7] was less than 0.3.

On to `O=C1c2c(O)cccc2C(C(=O)Cc2ccc(I)cc2)c2cccc(O)c21`, for which the logP in series [6] came out at 4.8. Besides, the pIC50 in series [4] was 5.51; in series [8], 5.82. Besides, the Activity in series [7] is less than 0.3.

As for `O=C1c2c(O)cccc2C(C(=O)Cc2ccc(OCc3ccccc3)cc2)c2cccc(O)c21`, the LDH in series [2] was 202 MU. Further, the pIC50 in series [4] is 5.62; in series [8], 6.22. This compound also gave an Activity in series [7] of less than 0.3.

Regarding `CC(C)(C)c1cc(CC(=O)C2c3cccc(O)c3C(=O)c3c(O)cccc32)cc(C(C)(C)C)c1O`, in series [2], the LDH was 199 MU. The compound further had a pIC50 in series [4] of 5.52.

For the compound `CC(C(=O)C1c2cccc(O)c2C(=O)c2c(O)cccc21)c1ccccc1` (stereo unspecified), the logP in series [6] worked out at 4.43. Moreover, the negative logarithm of the IC50 (pIC50) in series [4] was 6.00; in series [8] it was 4.74. For the same compound, the Activity in series [7] is less than 0.3.

In series [6], `COc1ccccc1CC(=O)C1c2cccc(O)c2C(=O)c2c(O)cccc21` came in with a log partition coefficient (logP) of 4.2. Besides, the LDH in series [2] amounted to 125 MU. This compound gave a pIC50 in series [4] of 5.80.

As to `O=C1c2c(O)cccc2C(C(=O)Cc2ccc(F)cc2)c2cccc(O)c21`, the Activity was 3.5 ug (mg of protein)-1 in series [1], 2.4 ug (mg of protein)-1 in series [3], less than 0.3 in series [7] and 0.6 ug (mg of protein)-1 in series [5]. Further, the logP in series [6] was 4.11. Besides, the figures for the pIC50 in series [4] and in series [8] were 5.59 and 4.96, respectively.

In series [6], `CC(C)Cc1ccc(C(C)C(=O)C2c3cccc(O)c3C(=O)c3c(O)cccc32)cc1` (stereo unspecified) returned a log partition coefficient (logP) of 5.57. The compound further had a pIC50 in series [4] of 5.46.

`O=C1c2c(O)cccc2C(C(=O)Cc2ccc(Br)cc2)c2cccc(O)c21`: the logP in series [6] stood at 4.6. For the same compound, the pIC50 was 5.54 in series [4] and 6.15 in series [8]. The compound also registered an Activity in series [7] of less than 0.3.

With `CCCOc1ccc(CC(=O)C2c3cccc(O)c3C(=O)c3c(O)cccc32)cc1`, the logP in series [6] is 4.97. Also, the LDH in series [2] is on record as 132 MU. Moreover, the pIC50 in series [4] was 5.80; in series [8], 6.00. The Activity in series [7] was less than 0.3.

For `CSc1ccc(CC(=O)C2c3cccc(O)c3C(=O)c3c(O)cccc32)cc1`, the logP in series [6] was found to be 4.42. Besides, the pIC50 is 5.80 in series [4] and 5.22 in series [8].

In series [6], `COc1cccc(CC(=O)C2c3cccc(O)c3C(=O)c3c(O)cccc32)c1` had a logP of 4.16. The pIC50 in series [4] is 5.57; in series [8], 5.52. This compound registered an Activity in series [7] of less than 0.3.

On to `CC(C(=O)C1c2cccc(O)c2C(=O)c2c(O)cccc21)c1ccc(C(=O)c2ccccc2)cc1` (stereo unspecified), for which the logP in series [6] stood at 4.46. In series [2], the LDH came out at 191 MU. The pIC50 was 6.05 in series [4] and 5.05 in series [8]. Besides, the Activity in series [7] was less than 0.3.

`CCCCOc1ccc(CC(=O)C2c3cccc(O)c3C(=O)c3c(O)cccc32)cc1`: the Activity in series [1] is 3.4 ug (mg of protein)-1; in series [3] it was 3.4 ug (mg of protein)-1; in series [7] it was less than 0.3; in series [5] it was 2.5 ug (mg of protein)-1. The compound also showed a logP in series [6] of 5.41. In addition, the pIC50 in series [4] is 5.92; in series [8] it was 5.82.

For `O=C1c2c(O)cccc2C(C(=O)Cc2ccccc2Nc2c(Cl)cccc2Cl)c2cccc(O)c21`, in series [6], the logP was 3.91. Also, in series [2], the LDH was 247 MU. In addition, the pIC50 in series [4] was 5.89; in series [8] it was 5.52. Besides, the Activity in series [7] is 0.45.

Turning to `O=C1c2c(O)cccc2C(Cc2ccccc2)c2cccc(O)c21`, the values for the Activity in series [1], in series [3] and in series [5] were 0.9 ug (mg of protein)-1, -0.8 ug (mg of protein)-1 and -1 ug (mg of protein)-1, respectively.

With `CCOc1ccc(CC(=O)C2c3cccc(O)c3C(=O)c3c(O)cccc32)cc1`, the logP in series [6] turned out to be 4.51. Further, the LDH in series [2] came out at 142 MU. Besides, the values for the pIC50 in series [4] and in series [8] were 5.77 and 6.00, respectively. Further, the Activity in series [7] was less than 0.3.

In the case of `O=C(O)Cc1ccc(CC(=O)C2c3cccc(O)c3C(=O)c3c(O)cccc32)cc1`, the logP in series [6] turned out to be 2.84. The pIC50 is 5.77 in series [4] and 5.52 in series [8]. The same compound returned an Activity in series [7] of 0.93.

With `CN(C)c1ccc(CC(=O)C2c3cccc(O)c3C(=O)c3c(O)cccc32)cc1`, the logP in series [6] was 4.42. Moreover, the pIC50 is 5.89 in series [4] and 5.22 in series [8].

The compound `COC(=O)c1ccc(CC(=O)C2c3cccc(O)c3C(=O)c3c(O)cccc32)cc1` yielded a logP in series [6] of 4.07. The LDH in series [2] came to 164 MU. Besides, the pIC50 in series [4] was 5.74; in series [8] it was 4.92. This compound also gave an Activity in series [7] of less than 0.3.

`CC(C)Oc1ccc(CC(=O)C2c3cccc(O)c3C(=O)c3c(O)cccc32)cc1` returned a logP in series [6] of 4.59. Besides, the pIC50 in series [4] is 5.74; in series [8] it was 4.82. In series [7], this compound yielded an Activity of less than 0.3.

As for `O=C1c2c(O)cccc2C(C(=O)Cc2ccc(Cl)cc2)c2cccc(O)c21`, the logP in series [6] was 4.49. Besides, the pIC50 in series [4] is 5.66; in series [8], 6.00. The same compound gave an Activity in series [7] of less than 0.3.

Regarding `COc1ccc(CC(=O)C2c3cccc(O)c3C(=O)c3c(O)cccc32)cc1O`, the logP in series [6] amounted to 3.41. Besides, the values for the pIC50 in series [4] and in series [8] were 5.72 and 5.10, respectively.

In turn, `COc1ccc(CC(=O)C2c3cccc(O)c3C(=O)c3c(O)cccc32)cc1OC` returned a logP in series [6] of 3.77. Moreover, the pIC50 in series [4] was 5.38; in series [8], 4.66. For the same compound, the Activity in series [7] stood at 0.86.

Take `O=C1c2c(O)cccc2C(C(=O)Cc2ccc(-c3ccccc3)cc2)c2cccc(O)c21`: the Activity in series [1] was 4.6 ug (mg of protein)-1; in series [3], 3.8 ug (mg of protein)-1; in series [7], less than 0.3; in series [5], 1.8 ug (mg of protein)-1. This compound returned a logP in series [6] of 5.02. Also, the pIC50 was 5.66 in series [4] and 5.15 in series [8].

Take `CCOC(=O)c1ccc(CC(=O)C2c3cccc(O)c3C(=O)c3c(O)cccc32)cc1`: the logP in series [6] was found to be 4.34. Further, the results for the negative logarithm of the IC50 (pIC50) in series [4] and in series [8] were 5.89 and 5.22, respectively. Also, in series [7], the Activity is less than 0.3.

As to `O=C1c2c(O)cccc2C(C(=O)Cc2ccc(Cl)c(Cl)c2)c2cccc(O)c21`, in series [6], the logP was found to be 4.74. In addition, the negative-log IC50 (pIC50) in series [4] was 5.92; in series [8] it was 5.05.

The values are drawn from ChEMBL document CHEMBL1134364, “Antipsoriatic anthrones with modulated redox properties. 5. Potent inhibition of human keratinocyte growth, induction of keratinocyte differentiation, and reduced membrane damage by novel 10-arylacetyl-1,8-dihydroxy-9(10H)-anthracenones” (J Med Chem, 2001).
